{"data": "Experimental data of several laboratories", "organism": "Bacillus subtilis", "observed": "microbial growth", "note": "Each line is one published result; the experiments were not run side by side."}
{"SMILES": "CCCCCCCCCC(=O)N[C@@H](Cc1c[nH]c2ccccc12)C(=O)N[C@H](CC(N)=O)C(=O)N[C@@H](CC(=O)O)C(=O)N[C@@H]1C(=O)NCC(=O)N[C@@H](CCCN)C(=O)N[C@@H](CC(=O)O)C(=O)N[C@H](C)C(=O)N[C@@H](CC(=O)O)C(=O)NCC(=O)N[C@H](CO)C(=O)N[C@@H]([C@H](C)CC(=O)O)C(=O)N[C@@H](CC(=O)c2ccccc2N)C(=O)O[C@@H]1C", "test": "broth dilution", "test system": "168", "MIC": "0.25 µg/mL"}
{"SMILES": "CCCCCCCCCCCC(=O)OC[C@H]1O[C@@H](n2cc(C)c(=O)[nH]c2=O)C[C@@H]1OC(=O)c1ccc(C(C)(C)C)cc1", "test": "broth dilution", "MIC": "1 µg/mL"}
{"SMILES": "Oc1cc(Cl)ccc1Oc1ccc(Cl)cc1Cl", "MIC": "1.8 µg/mL"}
{"SMILES": "CO[C@@H]1[C@@H](OC(N)=O)[C@@H](O)[C@H](Oc2ccc3c(O)c(NC(=O)c4ccc(O)c(CC=C(C)C)c4)c(=O)oc3c2C)OC1(C)C", "test": "broth dilution", "test system": "ATCC6633", "MIC": "< 6.25 µM"}
{"SMILES": "CCCCCCCCCCCC(=O)C(F)(F)P(=O)(O)O", "test system": "ATCC23857", "MIC": "> 200 µg/mL"}
{"SMILES": "CC1C(=NOCc2cn(-c3ccccc3)nn2)CC(c2ccccc2)OC1c1ccccc1 (stereo not shown)", "test": "broth dilution", "test system": "MTCC121", "setting": "24 h", "MIC": "50 µg/mL"}
{"SMILES": "CCCCCCCCCCCCCCCC(=O)NP(=O)(O)O", "test system": "ATCC23857", "MIC": "> 200 µg/mL"}
{"SMILES": "CCC1C(=NOCc2cn(-c3ccccc3)nn2)CC(c2ccccc2)OC1c1ccccc1 (stereo not shown)", "test": "broth dilution", "test system": "MTCC121", "setting": "24 h", "MIC": "25 µg/mL"}
{"SMILES": "CCCCCCCC(=O)CP(=O)(O)O", "test system": "ATCC23857", "MIC": "> 200 µg/mL"}
{"SMILES": "Cc1c(NN=C(C#N)C2=NC(=O)CS2)c(=O)n(-c2ccccc2)n1C", "test": "broth dilution", "MIC": "0.98 µg/mL"}
